NPY2 pot ag = NPY-Y2 potentiators or agonists, primary screen, cell-based | Neuropeptide Y receptor type 2 (Homo sapiens), P49146 | 220,000 tested, 0.45% active | activation, % at 3.6 µM | cells expressing NPY-Y2, potentiator/agonist read-out; in the data active means activation above about 27%;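 further: cells stimulated with NPY near EC25 plus isoproterenol at EC100; 0% = vehicle plus submaximal agonist and 100% = vehicle plus saturating agonist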
Target sequence (P49146 whole entry, looked up): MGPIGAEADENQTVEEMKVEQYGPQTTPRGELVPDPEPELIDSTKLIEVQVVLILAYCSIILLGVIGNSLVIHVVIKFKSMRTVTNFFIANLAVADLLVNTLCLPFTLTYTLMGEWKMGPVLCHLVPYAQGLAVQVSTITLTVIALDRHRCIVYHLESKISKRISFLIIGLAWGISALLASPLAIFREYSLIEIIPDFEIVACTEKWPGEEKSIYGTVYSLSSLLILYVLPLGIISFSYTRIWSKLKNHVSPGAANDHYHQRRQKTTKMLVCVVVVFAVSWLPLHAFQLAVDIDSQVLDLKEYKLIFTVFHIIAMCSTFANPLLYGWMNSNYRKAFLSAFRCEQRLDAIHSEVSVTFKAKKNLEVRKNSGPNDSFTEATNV
NPY-Y1 antag = NPY-Y1 receptor antagonists, primary screen, cell-based; HEK293-CNG Y1 cells, membrane potential fluorescence; NPY at EC95, then isoproterenol; 200,000 tested, 1% active; inhibition, % at 3.6 µM;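 active means inhibition above the campaign mean inhibition of all tested compounds plus 3 SD, cut at about 20% in these data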;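 further: 0% = DMSO wells given NPY plus isoproterenol and 100% = isoproterenol alone without NPY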
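System: HEK293 cells with Y1 receptor plus CNG channel / Probe or stimulus: NPY 25 nM then isoproterenol 1 µM plus Ro 20-1724 25 µM / Compound: one concentration, 3.6 µM, in 0.4% DMSO / Schedule: compound incubation 1 h at room temperature, readout 45 min post-stimulation / Measured by: membrane potential fluorescence / Read-out: % inhibition of NPY effect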
NPY-Y2 antag = NPY-Y2 receptor antagonists, primary screen, cell-based | inhibition, % at 2.7 µM | 140,000 tested, 0.99% active | Neuropeptide Y receptor type 2 (Homo sapiens), P49146 | NPY-Y2 expressing cells, antagonist mode; in the data active means inhibition above about 17%;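 further: 0% = vehicle with agonist challenge and 100% = reference antagonist with challenge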
NPY-Y1 PAM-ag = NPY-Y1 receptor potentiators or agonists, primary screen, cell-based. NPY-Y1 expressing cells, potentiator/agonist activation. 220,000 tested, 0.37% active. activation, % at 3.6 µM; in the data active means activation above about 33%, passing the limit was not always enough;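 further: cells stimulated with NPY at EC10 then isoproterenol at EC100; 0% = low agonist plus stimulus and 100% = saturating agonist plus stimulus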
An asterisk follows results filed as active; · = no result shown. Only some compounds are listed: those with a hit (about 1.9% of all), similar ones and a draw of the others.

SMILES | NPY2 pot ag | NPY-Y1 antag | NPY-Y2 antag | NPY-Y1 PAM-ag
CN(CCO)c1cc(NCCCN2CCC(Cc3ccccc3)CC2)c2nonc2c1[N+](=O)[O-] | 28.8* | -1.9 | · | 50.6*
C[C@H]1O[C@@H](O[C@H]2[C@@H](O)C[C@H](O[C@H]3[C@@H](O)C[C@H](O[C@H]4CC[C@@]5(C)[C@H](CC[C@@H]6[C@@H]5C[C@@H](O)[C@]5(C)[C@@H](C7=CC(=O)OC7)CC[C@]65O)C4)O[C@@H]3C)O[C@@H]2C)C[C@H](O)[C@@H]1O | -22.4 | 49.0* | 53.4* | -87.7
Cn1nnc(NC(=O)c2cccc([N+](=O)[O-])c2)n1 | 2.9 | · | · | 8.1
CCCNC(=S)N1CCC(C(=O)c2ccc(OC)cc2)CC1 | 9.3 | -0.7 | -0.7 | -9.3
CCN(CC)c1ccc(NC(=S)Nc2ccc(F)cc2)cc1 | 11.5 | 0.1 | · | 22.7
COCc1[nH]nc2c1C(c1ccsc1)C(C#N)=C(N)O2 (centres undefined) | 0.5 | 1.8 | 2.2 | -4.1
Cn1nc(C(F)(F)F)c(-c2cccc(C(F)(F)F)c2)c1NC(=O)Nc1ccc(F)cc1 | 102.2* | · | · | 110.5*
COc1ccc(C)cc1NC(=O)CNc1ccccc1CN(C)C1CCCCC1 | -7.1 | 12.3 | · | 6.7
Cc1ccccc1C(=O)c1c[nH]c(C(N)=O)c1 | 27.0 | -1.1 | -2.2 | 110.7*
COc1ccc(CN(C(C)=O)c2cccc(C)c2C)cc1 | -7.4 | 6.6 | 4.9 | -27.9
COc1ccc(Cn2c(SCc3ccccc3C)nc3cc(OC)c(OC)cc3c2=N)cc1 | 28.4 | 48.4* | 44.2* | -16.5
NNC(=O)c1sccc1OCc1ccc(F)cc1 | -22.7 | 6.5 | · | -10.0
Clc1ccc(NC2=NCCCCC2)cc1 | 9.8 | 45.7* | 0.6 | 7.0
Cc1ccccc1C(=O)N1CCN(c2ccc(NC(=O)c3ccc4c(c3)OCO4)cc2)CC1 | 55.6* | -6.9 | · | 45.4*
COc1ccc(CNC(=O)C2CC(c3cccc(OC)c3)=NO2)cc1 (centres undefined) | -32.2 | 12.2 | 11.6 | -27.9
CCC(C)(C)NC(=O)C(c1ccccc1)N(Cc1cccs1)C(=O)Cn1nnc2ccccc21 (centres undefined) | -186.9 | 135.9* | 133.0* | -327.8
COC(=O)c1ccccc1NC(=O)c1ccc(COc2ccc3c(c2)CCC3)cc1 | 5.0 | 0.2 | 9.4 | -11.2
CCOc1ccccc1OCC(O)CNC (centres undefined) | 94.1* | -15.9 | -0.1 | 105.7*
COc1ccc(-c2nnc(SC(C)C(=O)NCc3ccc4c(c3)OCO4)n2Cc2ccco2)cc1 (centres undefined) | -14.5 | 37.5* | 51.0* | -2.8
c1ccc(OCCCc2nc(-c3ccncc3)no2)cc1 | -7.3 | 10.5 | 3.3 | -1.2
O=C(CN(c1cccc(C(F)(F)F)c1)S(=O)(=O)c1ccc(Cl)c([N+](=O)[O-])c1)NCc1ccccc1 | 60.9* | -10.2 | -1.4 | 81.2*
COc1ccc(Nc2nc3ccccc3nc2NS(=O)(=O)c2cccs2)c(OC)c1 | 8.9 | · | · | 44.7
CC(=O)N(C)c1ccc(NS(=O)(=O)c2cc(Cl)ccc2Cl)cc1 | -28.9 | 21.1* | · | -12.3
NNC(=O)CNC(c1ccccc1)c1cc(Br)ccc1NC(=O)c1cccc(Cl)c1 (centres undefined) | -3.1 | -1.5 | -0.7 | -0.4
COC(=O)c1c(NC(=O)CN2CCN(Cc3ccc4c(c3)OCO4)CC2)sc(C)c1C | -51.5 | 47.9* | 37.7* | -95.5
SMILES | NPY2 pot ag | NPY-Y1 antag | NPY-Y2 antag | NPY-Y1 PAM-ag
CC1CCN(S(=O)(=O)c2cccc(C(=O)N(Cc3ccccc3)c3ccccn3)c2)CC1 | -17.2 | 21.7* | · | -14.4
CCCCSc1nnc(CSc2ncccn2)n1C | 10.7 | 2.9 | · | 26.9
COC(=O)CNC(c1ccccc1)c1cc(Cl)ccc1NC(=O)c1cccc(Cl)c1 (centres undefined) | -23.6 | 33.9* | 27.6* | -33.5
OC1(c2ccc(F)cc2)CN(c2ccccc2)C2=[N+]1CCS2 (centres undefined) | 92.5* | 4.7 | 5.5 | 108.2*
O=C(N/N=C/c1ccncc1)c1cccc(S(=O)(=O)Nc2ccc(Cl)cc2)c1 | 9.1 | · | · | 15.1
Cc1n[nH]c(=S)n1/N=C/c1ccc(OCc2ccc(Cl)cc2Cl)cc1 | 7.6 | 0.8 | 11.8 | 18.8
CN(C)S(=O)(=O)c1cccc(NC(=O)COC(=O)CNC(=O)c2cccc([N+](=O)[O-])c2)c1 | -13.6 | · | · | 9.2
CCN(CC)C(=O)c1cc2c(=O)oc3ccccc3c2s1 | 57.9* | 0.1 | 2.5 | 68.7*
CC12CC3CC(C)(C1)CC(CN)(C3)C2 | 33.8* | 16.9 | 16.4 | 37.0*
CN(CCO)c1cc(N2CCCCC2)c2nonc2c1[N+](=O)[O-] | -4.5 | 4.7 | · | 4.5
CC(C)OC(=O)CSc1nc(-c2ccc(F)cc2)cc(C(F)(F)F)n1 | -0.6 | 28.2* | 24.8* | -39.0
c1csc(-c2csc3nc(CN4CCOCC4)nc(NCc4ccc5c(c4)OCO5)c23)c1 | -31.1 | 44.2* | 35.8* | -59.2
O=C(c1ccc(F)cc1)c1ccc(N2CCCC2)cc1 | -8.4 | 20.6* | 2.7 | -6.2
O=C(c1nn(Cc2ccccc2)c(=O)c2ccccc12)N1CCN(c2ccccn2)CC1 | -8.6 | 46.4* | 20.3* | -34.0
N#Cc1nc(COc2ccc(Br)cc2)oc1N1CCN(Cc2ccccc2)CC1 | -11.4 | 35.5* | 31.8* | -11.8
CCc1[nH]nc2c1C(c1ccc(C)o1)C(C#N)=C(N)O2 (centres undefined) | -14.1 | 1.0 | · | 4.3
Cc1nn(-c2ccccc2)c(Cl)c1/C=N/NC(=O)OC(C)(C)C | -3.7 | -2.8 | 4.7 | 10.4
CCOC(=O)c1c(C)nc2sccn12 | 2.8 | -4.8 | -1.1 | 9.6
O=C(c1ccc(Br)cc1)c1cc([N+](=O)[O-])ccc1N1CCCCC1 | -11.4 | 37.7* | 17.3* | -6.3
CC1=C(C(=O)NCCN2CCN(C)CC2)C2(CCC(C)CC2)OC1=O (centres undefined) | 47.5* | -0.1 | -1.8 | -7.7
Cc1ccc(C)c(Cn2nnc3c(=O)[nH]c(C(=O)NCC4CCCO4)nc32)c1 (centres undefined) | -10.1 | 0.9 | 6.4 | -7.0
CCCCC(CC)CNS(=O)(=O)c1ccc2c(c1)CCN2C(=O)CCC(=O)O (centres undefined) | 18.5 | -7.7 | -0.5 | 40.7*
N#Cc1c(-c2ccc(Cl)cc2)c2c([nH]c1=O)-c1ccccc1OC2 | -3.5 | · | · | -7.8
O=C(COC(=O)c1ccc2c(c1)C(=O)N(Cc1ccncc1)C2=O)Nc1ccccc1[N+](=O)[O-] | 3.6 | -3.3 | 0.6 | -7.5
CC(=O)N[C@@H](C)C(=O)N1CCN(S(=O)(=O)c2ccc(Cl)cc2)CC1 | 10.4 | 0.9 | · | 0.1
Cc1c(O)c(CN(C)C)cc2c1oc(=O)c1ccccc12 | 50.9* | · | · | 84.0*
N#CC(C#N)=c1ccc2c(c1)NC1(CCCCC1)N=2 | 43.5* | -12.7 | -9.6 | 40.9*
